Consider 6 compounds from ChEMBL document CHEMBL4359929, “Piperidine and piperazine inhibitors of fatty acid amide hydrolase targeting excitotoxic pathology” (Bioorg Med Chem, 2019).

Activity calls are given as the source filed them.

Broadly, the half-life is the time needed for the level to fall by half in the phase considered. As a reminder, the IC50 is the concentration at which inhibition is half-maximal.

Series [1] in a line: Stability in mouse gastric fluid assessed as half life. It counts as ADME, tissue-based, Gastric juice. An outline of the steps: (§1)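 Stability assessed as half-life in human, rat and mouse plasma and gastric fluid, and in human, rat and mouse liver microsomal preparations.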
The nature of series [2]: Stability in rat liver microsomes assessed as half life. It counts as ADME, Microsome. An outline of the steps: as §1
Series [3] addresses T1, Monoglyceride lipase (Homo sapiens, UniProt Q99685).
T1 sequence (Q99685 whole entry): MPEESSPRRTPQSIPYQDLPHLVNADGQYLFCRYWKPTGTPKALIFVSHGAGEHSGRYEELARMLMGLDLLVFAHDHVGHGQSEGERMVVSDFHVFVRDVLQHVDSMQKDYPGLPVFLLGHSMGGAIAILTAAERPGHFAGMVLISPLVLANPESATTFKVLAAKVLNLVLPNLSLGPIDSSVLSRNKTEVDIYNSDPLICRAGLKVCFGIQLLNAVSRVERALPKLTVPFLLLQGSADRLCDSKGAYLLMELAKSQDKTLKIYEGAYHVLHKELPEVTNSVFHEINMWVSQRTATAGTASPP
The series is described as follows: Inhibition of human recombinant His-tagged MGL expressed in Escherichia coli BL21 DE3 cells using AHMMCE as substrate preincubated with enzyme for 15 mins followed by substrate addition and measured after every 15 mins for 3 hrs by fluorescence based assay. In a few lines:
(§2)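 Fluorescent enzyme assay in throughput format. Human recombinant FAAH or purified rat FAAH used arachidonoyl 7-amino-4-methylcoumarin amide as substrate; human recombinant MGL was run by a similar fluorometric procedure.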

The nature of series [4]: Stability in human gastric fluid assessed as half life. It counts as ADME, tissue-based, Gastric juice. In a few lines:
as §1

The nature of series [5]: Stability in rat gastric fluid assessed as half life. The class given is ADME, tissue-based, Gastric juice. In a few lines:
as §1

Series [6] is filed under the species Homo sapiens. Nature of the series: Selectivity ratio of IC50 for human full length ABHD6 expressed in Escherichia coli cells to IC50 for human recombinant MBP-tagged FAAH expressed in Escherichia coli cells by fluorescence based assay.
Series [7] has as its target Cannabinoid receptor 1 (Rattus norvegicus) (UniProt P20272). Nature of the series: Displacement of [3H]CP55940 from CB1 receptor in rat brain by competition-equilibrium binding analysis. In general terms: Displacement assays read how much labelled ligand stays bound in the presence of the test substance.
Target sequence in this assay (P20272 whole entry, looked up): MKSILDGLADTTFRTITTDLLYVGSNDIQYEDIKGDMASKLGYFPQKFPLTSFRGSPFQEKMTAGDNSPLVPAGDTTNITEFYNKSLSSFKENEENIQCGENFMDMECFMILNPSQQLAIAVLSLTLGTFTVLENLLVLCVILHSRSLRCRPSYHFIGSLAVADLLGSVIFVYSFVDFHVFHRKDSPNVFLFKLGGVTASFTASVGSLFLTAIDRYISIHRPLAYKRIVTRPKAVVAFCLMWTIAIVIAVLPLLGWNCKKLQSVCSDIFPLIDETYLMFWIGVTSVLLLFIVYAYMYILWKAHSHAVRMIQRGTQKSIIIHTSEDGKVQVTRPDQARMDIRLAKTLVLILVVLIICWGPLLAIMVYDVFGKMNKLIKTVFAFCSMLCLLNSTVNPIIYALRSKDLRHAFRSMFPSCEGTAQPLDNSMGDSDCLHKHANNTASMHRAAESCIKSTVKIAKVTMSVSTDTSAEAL
The target in series [8] is T2, Fatty-acid amide hydrolase 1 (Rattus norvegicus, UniProt P97612).
T2 sequence (P97612 whole entry): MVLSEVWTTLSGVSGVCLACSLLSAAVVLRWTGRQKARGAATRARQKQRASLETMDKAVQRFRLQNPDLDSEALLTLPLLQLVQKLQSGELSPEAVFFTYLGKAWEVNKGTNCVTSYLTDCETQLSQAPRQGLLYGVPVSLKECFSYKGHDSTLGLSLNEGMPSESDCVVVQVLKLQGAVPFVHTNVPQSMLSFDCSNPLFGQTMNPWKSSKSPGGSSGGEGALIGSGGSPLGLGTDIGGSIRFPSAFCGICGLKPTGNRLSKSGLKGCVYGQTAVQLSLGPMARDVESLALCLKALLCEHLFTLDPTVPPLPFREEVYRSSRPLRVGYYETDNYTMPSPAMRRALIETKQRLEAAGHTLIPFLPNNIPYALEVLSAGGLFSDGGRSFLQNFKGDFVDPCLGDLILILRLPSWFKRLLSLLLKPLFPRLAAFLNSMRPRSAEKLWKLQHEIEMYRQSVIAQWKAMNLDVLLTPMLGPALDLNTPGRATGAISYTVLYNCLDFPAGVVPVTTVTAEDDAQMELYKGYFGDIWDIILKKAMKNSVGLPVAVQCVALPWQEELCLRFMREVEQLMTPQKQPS
The series is described as follows: Inhibition of rat recombinant His/GST-tagged FAAH expressed in Escherichia coli cells using AAMCA as substrate incubated for 15 mins followed by substrate addition and measured after every 20 mins for 4 hrs by fluorescence based assay. In a few lines: as §2

Series [9] concerns the target Cannabinoid receptor 1 (Rattus norvegicus) (UniProt P20272). Nature of the series: Displacement of [3H]CP55940 from CB1 receptor in rat brain by competition-equilibrium binding analysis. It counts as tissue-based. In a few lines: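 Rat brain membranes as CB1 source; competition-equilibrium binding against [3H]CP-55,940.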
Target sequence in this assay (P20272 whole entry): as the sequence (P20272 whole entry, looked up) above
The species named for series [10] is Homo sapiens. The series is described as follows: Selectivity ratio of IC50 for human recombinant His-tagged MGL expressed in Escherichia coli BL21 DE3 cells to IC50 for human recombinant MBP-tagged FAAH expressed in Escherichia coli cells by fluorescence based assay.
Series [11] can be described thus: Stability in rat plasma assessed as half life. It counts as ADME, cell-free. An outline of the steps:
as §1

A short description of series [12]: Stability in human plasma assessed as half life. The class given is ADME, cell-free. In a few lines:
as §1

Series [13] can be described thus: Stability in human liver microsomes assessed as half life. It counts as ADME, Microsome. An outline of the steps: as §1
In general terms: Microsomes from liver hold many membrane-bound enzymes, among them those of drug oxidation.

Series [14] in a line: Selectivity ratio of IC50 for human full length ABHD6 expressed in Escherichia coli cells to IC50 for rat recombinant His/GST-tagged FAAH expressed in Escherichia coli cells by fluorescence based assay.
Series [15] is described as follows: Stability in mouse liver microsomes assessed as half life. It counts as ADME, Microsome. An outline of the steps:
as §1

The target of series [16] is T3, Fatty-acid amide hydrolase 1 (Homo sapiens, UniProt O00519).
T3 sequence (O00519 whole entry): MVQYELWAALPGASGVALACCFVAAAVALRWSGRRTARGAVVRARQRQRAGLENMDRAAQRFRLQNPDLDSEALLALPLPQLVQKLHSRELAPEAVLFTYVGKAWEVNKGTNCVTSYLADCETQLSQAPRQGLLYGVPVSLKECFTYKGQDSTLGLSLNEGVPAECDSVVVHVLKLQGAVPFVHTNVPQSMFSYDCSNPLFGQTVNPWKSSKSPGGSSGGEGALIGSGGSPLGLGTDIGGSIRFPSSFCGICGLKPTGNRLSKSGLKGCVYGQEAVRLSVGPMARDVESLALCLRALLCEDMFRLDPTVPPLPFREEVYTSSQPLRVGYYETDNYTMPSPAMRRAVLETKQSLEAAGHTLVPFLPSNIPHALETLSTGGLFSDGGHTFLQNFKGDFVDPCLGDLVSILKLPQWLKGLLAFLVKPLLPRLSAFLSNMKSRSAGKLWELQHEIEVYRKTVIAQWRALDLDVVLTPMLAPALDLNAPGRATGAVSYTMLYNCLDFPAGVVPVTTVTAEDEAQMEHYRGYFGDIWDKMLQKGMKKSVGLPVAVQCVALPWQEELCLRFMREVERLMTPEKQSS
The series is described as follows: Inhibition of human recombinant MBP-tagged FAAH expressed in Escherichia coli cells using AAMCA as substrate incubated for 15 mins followed by substrate addition and measured after every 20 mins for 4 hrs by fluorescence based assay. An outline of the steps: as §2

Series [17] is described as follows: Stability in mouse plasma assessed as half life. The class given is ADME, cell-free. An outline of the steps:
as §1

Series [18] concerns the target Cannabinoid receptor 2 (Homo sapiens) (UniProt P34972). Nature of the series: Displacement of [3H]CP55940 from human CB2 receptor expressed in HEK293 cells by competition-equilibrium binding analysis. It counts as cell-based. An outline of the steps: (§3)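 HEK293 cell membranes expressing mouse or human CB2; competition-equilibrium binding against [3H]CP-55,940.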

A short description of series [19]: Selectivity ratio of IC50 for human recombinant His-tagged MGL expressed in Escherichia coli BL21 DE3 cells to IC50 for rat recombinant His/GST-tagged FAAH expressed in Escherichia coli cells by fluorescence based assay.
For series [20], the target named is Cannabinoid receptor 2 (Mus musculus) (UniProt P47936). The series is described as follows: Displacement of [3H]CP55940 from mouse CB2 receptor expressed in HEK293 cells by competition-equilibrium binding analysis. The class given is cell-based. In a few lines: as §3
Chain of Cannabinoid receptor 2 (Mus musculus) (P47936 whole entry): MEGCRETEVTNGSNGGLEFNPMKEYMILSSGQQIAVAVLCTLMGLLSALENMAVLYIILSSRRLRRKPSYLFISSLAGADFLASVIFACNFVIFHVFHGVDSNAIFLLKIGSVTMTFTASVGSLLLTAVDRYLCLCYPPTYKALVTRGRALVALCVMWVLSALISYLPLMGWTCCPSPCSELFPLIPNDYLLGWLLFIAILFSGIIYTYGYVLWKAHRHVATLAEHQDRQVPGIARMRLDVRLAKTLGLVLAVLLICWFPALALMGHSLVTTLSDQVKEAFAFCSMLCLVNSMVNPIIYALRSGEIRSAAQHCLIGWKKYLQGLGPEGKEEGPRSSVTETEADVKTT

Chain of Cannabinoid receptor 2 (Homo sapiens) (P34972 whole entry): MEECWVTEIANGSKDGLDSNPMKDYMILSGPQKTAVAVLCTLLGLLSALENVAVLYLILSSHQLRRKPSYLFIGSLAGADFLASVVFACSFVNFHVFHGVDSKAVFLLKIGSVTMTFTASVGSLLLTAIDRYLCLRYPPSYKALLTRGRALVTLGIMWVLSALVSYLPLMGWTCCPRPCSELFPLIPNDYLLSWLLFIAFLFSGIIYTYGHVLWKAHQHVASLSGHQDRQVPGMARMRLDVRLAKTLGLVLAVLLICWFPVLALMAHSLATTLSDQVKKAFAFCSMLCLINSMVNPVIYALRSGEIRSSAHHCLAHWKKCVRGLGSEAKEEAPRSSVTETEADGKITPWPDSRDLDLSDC

Regarding `CC1CN(c2ccccc2)CCN1C(=O)Oc1cccc(N2CCS(=O)(=O)CC2)c1` (stereo not given), the half-life is over 60 min in series [1]; 15 to 25 min in series [2]; over 60 min in [4]; over 60 min in series [5]; over 60 min in series [11]; over 60 min in series [12]. Besides, the half-life in series [13] was 15 to 25 min; in series [15], 15 to 25 min; in series [17] it was over 60 min. Besides, the IC50 in series [3] is over 1000 nM; in series [8] it was 5.5 nM; in [16] it was 2.6 nM. For the same compound, the Ratio IC50 in series [6], in [10], in [14] and in [19] was over 1000 in each case. In addition, the result in [7], in series [9], in series [18] and in series [20] was inactive.
With `CN1CCN(c2cccc(OC(=O)N3CCC(c4ccc(F)cc4)CC3)c2)CC1`, the half-life in series [1] is over 60 min; in series [2], 15 to 25 min; in series [4], over 60 min; in [5] it was over 60 min; in series [11], over 60 min; in [12] it was over 60 min. In addition, the results for the half-life in [13], in series [15] and in series [17] were 15 to 25 min, 15 to 25 min and over 60 min, respectively. The IC50 was over 1000 nM in series [3], 9.4 nM in series [8] and 33.2 nM in [16]. Moreover, the Ratio IC50 in series [6], in series [10], in series [14] and in series [19] was over 1000 in each case. Moreover, the outcome in [7], in series [9], in [18] and in series [20] was inactive.
As for `N#Cc1ccc(C2CCN(C(=O)Oc3cccc(N4CCS(=O)(=O)CC4)c3)CC2)cc1`, the half-life was over 60 min in series [1]; 15 to 25 min in series [2]; over 60 min in series [4]; over 60 min in series [5]; over 60 min in series [11]; over 60 min in series [12]. The half-life in series [13] was 15 to 25 min; in series [15], 15 to 25 min; in series [17] it was over 60 min. The results for the IC50 in [3], in [8] and in series [16] were over 1000 nM, 9.9 nM and 22.7 nM, respectively. The Ratio IC50 in series [6], in series [10], in series [14] and in [19] was over 1000 in each case. Besides, the outcome in [7], in [9], in [18] and in series [20] was inactive.
In the case of `O=C(Oc1cccc(N2CCS(=O)(=O)CC2)c1)N1CCN(c2ccccc2)CC1`, the half-life in series [1] was over 60 min; in series [2], 15 to 25 min; in series [4], over 60 min; in [5] it was over 60 min; in series [11], over 60 min; in series [12], over 60 min. Also, the half-life in series [13] was 15 to 25 min; in [15], 15 to 25 min; in [17], over 60 min. In addition, the IC50 in series [3] is over 1000 nM; in series [8] it was 8 nM; in series [16] it was 15 nM. Further, the Ratio IC50 in [6], in [10], in [14] and in [19] was over 1000 each time. Further, the result in series [7], in [9], in series [18] and in [20] was inactive.
Consider `COc1ccc(C2CCN(C(=O)Oc3cccc(N4CCS(=O)(=O)CC4)c3)CC2)cc1`, for which the half-life is over 60 min in series [1]; 15 to 25 min in series [2]; over 60 min in [4]; over 60 min in series [5]; over 60 min in series [11]; over 60 min in [12]. Further, the half-life in series [13] is 15 to 25 min; in [15], 15 to 25 min; in series [17], over 60 min. For the same compound, the IC50 in series [3] is over 1000 nM; in series [8] it was 2.61 nM; in series [16], 6.3 nM. For the same compound, the Ratio IC50 in series [6], in [10], in [14] and in series [19] was over 1000 in each case. The outcome in series [7], in series [9], in series [18] and in series [20] was inactive.
Turning to `O=C(Oc1cccc(N2CCCCC2)c1)N1CCC(c2ccc(F)cc2)CC1`, the half-life in series [1] is over 60 min; in series [2] it was 15 to 25 min; in series [4] it was over 60 min; in [5], over 60 min; in [11], over 60 min; in series [12], over 60 min. Also, the half-life is 15 to 25 min in [13], 15 to 25 min in series [15] and over 60 min in series [17]. Moreover, the IC50 is over 1000 nM in series [3], 6.8 nM in series [8] and 40 nM in series [16]. In addition, the Ratio IC50 in series [6], in series [10], in [14] and in series [19] was over 1000 throughout. The result in [7], in [9], in [18] and in series [20] was inactive.
